Each structure is given as a SMILES string. Activity calls are given as the source filed them. The rule behind the calls is not given here.

Test [1] can be described thus: Cytotoxicity against human Hep3B cells after 24 hrs by MTT assay. The format is cell-based, Hep 3B2.
Test [2] has as its target T1, Hypoxia-inducible factor 1-alpha (Homo sapiens, UniProt Q16665). The experiment in a line: Inhibition of hypoxia-induced HIF1alpha activation in human Hep3B cells after 16 hrs by HRE-luciferase reporter assay. The settings on record: hep 3b2. The format is cell-based. In general terms: A reporter such as luciferase makes a cellular process visible.
Target sequence in this assay (Q16665 whole entry): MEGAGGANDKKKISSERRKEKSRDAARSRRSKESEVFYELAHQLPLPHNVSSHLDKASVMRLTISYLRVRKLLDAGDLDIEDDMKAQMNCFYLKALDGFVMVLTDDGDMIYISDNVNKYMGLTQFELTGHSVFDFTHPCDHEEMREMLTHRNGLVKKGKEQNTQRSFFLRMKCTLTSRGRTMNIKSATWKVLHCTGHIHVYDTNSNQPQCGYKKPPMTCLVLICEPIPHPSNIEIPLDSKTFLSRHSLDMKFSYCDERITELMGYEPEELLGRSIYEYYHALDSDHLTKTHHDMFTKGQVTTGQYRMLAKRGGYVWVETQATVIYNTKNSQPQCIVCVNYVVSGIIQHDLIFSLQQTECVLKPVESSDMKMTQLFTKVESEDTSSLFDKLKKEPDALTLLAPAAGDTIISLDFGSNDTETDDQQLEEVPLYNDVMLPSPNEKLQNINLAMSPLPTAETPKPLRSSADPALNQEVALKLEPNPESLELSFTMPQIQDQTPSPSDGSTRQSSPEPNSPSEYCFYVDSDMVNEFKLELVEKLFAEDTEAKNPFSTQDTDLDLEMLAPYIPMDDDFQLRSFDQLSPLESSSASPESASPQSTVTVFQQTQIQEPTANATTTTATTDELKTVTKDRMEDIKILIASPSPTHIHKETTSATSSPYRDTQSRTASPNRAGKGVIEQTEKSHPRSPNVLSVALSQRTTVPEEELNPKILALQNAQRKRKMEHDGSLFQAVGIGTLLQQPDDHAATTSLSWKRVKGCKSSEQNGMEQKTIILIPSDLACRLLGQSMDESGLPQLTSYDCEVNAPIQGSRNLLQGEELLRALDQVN
Test [3] addresses T1, Hypoxia-inducible factor 1-alpha. The test is described as follows: Inhibition of hypoxia-induced HIF1alpha protein accumulation in nucleus of human Hep3B cells after 12 hrs by Western blot analysis. The test is classed as functional, cell-based. The settings on record: Hep 3B2. In a few lines:
(§1)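 Hep3B cells were kept under normoxia or hypoxia for 12 h with or without compound. HIF-1α in nuclear extracts was detected by western blot, with the same blot reprobed for topoisomerase-I as loading control. Bands were quantified by image scanning in arbitrary units.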
A general note: In western blotting, separated proteins are transferred to a membrane and probed.
Target sequence in this assay (Q16665 whole entry, looked up): as the sequence (Q16665 whole entry) above

For test [4] the target is unchanged. The test is described as follows: Inhibition of HIF1alpha-mediated VEGF production in human Hep3B cells under hypoxic condition after 17.5 hrs by ELISA. The format is cell-based. The settings on record: Hep 3B2. In a few lines:
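Hep3B cells were held under normoxia or hypoxia for 17.5 h with or without compound. Secreted VEGF was then measured by ELISA in the culture supernatant.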
(In general: ELISA stands for enzyme-linked immunosorbent assay.)
Target sequence in this assay (Q16665 whole entry, looked up): as the sequence (Q16665 whole entry) above

For test [5] the target is unchanged. The experiment in a line: Inhibition of hypoxia-induced HIF1alpha protein accumulation in nucleus of human Hep3B cells after 12 hrs at 10 uM by Western blot analysis. The test is classed as functional, cell-based. The settings on record: Hep 3B2. In a few lines: as §1
Target sequence in this assay (Q16665 whole entry, looked up): as the sequence (Q16665 whole entry) above

In the case of `CC(C)(O)C1Cc2ccc(OC(=O)c3cc(OCc4ccccc4)cc(OCc4ccccc4)c3)cc2O1` (stereo not drawn), the IC50 (in general, the concentration needed to halve the response being measured) in test [1] is greater than 30 µM; in test [2], 26200 nM.

On to `CC(C)(O)C1Cc2cc3cc(-c4ccccc4)oc3cc2O1` (stereo not drawn), for which the results for the IC50 in test [1] and in test [2] were greater than 30 µM and 54 nM, respectively.

For the compound `CC1(C)Oc2cc(OC(=O)c3ccc(-c4cccc([N+](=O)[O-])c4)cc3)ccc2CC1O` (stereo not drawn), the IC50 in test [1] was greater than 30 µM; in test [2], 17500 nM.

For the compound `Cc1ccc(-c2cc3cc4c(cc3o2)OC(C(C)(C)O)C4)cc1` (stereo not drawn), the IC50 in test [1] is greater than 30 µM; in test [2], 310 nM.

Take `CC(C)(O)C1Cc2cc3cc(-c4cc(O)cc(O)c4)oc3cc2O1` (racemic) [MORACIN O]: the results for the IC50 in test [1] and in test [2] were greater than 30 µM and 6.76 nM, respectively.

For the compound `CC(C)(O)[C@H]1Cc2cc3cc(-c4cc(O)cc(O)c4)oc3cc2O1`, the inhibition entry in test [3] is “Dose-dependent effect”. In test [2], this compound yielded an IC50 of 6.76 nM.

In the case of `COc1cccc(-c2ccc(C(=O)Oc3ccc4c(c3)OC(C)(C)C(O)C4)cc2)c1` (stereo not drawn), the IC50 in test [1] was greater than 30 µM; in test [2], 17200 nM.

For the compound `COc1cc(OC)cc(-c2cc3cc4c(cc3o2)OC(C(C)(C)O)C4)c1` (stereo not drawn), the values for the IC50 in test [1] and in test [2] were greater than 30 µM and 10 nM, respectively.

For the compound `CC1(C)Oc2cc(OC(=O)c3ccc(O)cc3)ccc2CC1O` (stereo not drawn), the figures for the concentration for half-maximal inhibition (IC50) in test [1] and in test [2] were greater than 30 µM and greater than 30000 nM, respectively.

Take `CC1(C)Oc2cc(OC(=O)c3cc(O)cc(O)c3)ccc2CC1O` (stereo not drawn): the IC50 in test [1] was greater than 30 µM; in test [2], greater than 30000 nM.

Regarding `CC(C)(O)C1Cc2ccc(OC(=O)c3ccc(-c4cccc([N+](=O)[O-])c4)cc3)cc2O1` (stereo not drawn), the IC50 was greater than 30 µM in test [1] and greater than 30000 nM in test [2].

Take `CC1(C)Oc2cc(OC(=O)c3ccc(-c4cccc(C#N)c4)cc3)ccc2CC1O` (stereo not drawn): the IC50 is greater than 30 µM in test [1] and greater than 30000 nM in test [2].

Consider `COc1cccc(-c2ccc(C(=O)Oc3ccc4c(c3)OC(C(C)(C)O)C4)cc2)c1` (stereo not drawn), for which the IC50 in test [1] was greater than 30 µM; in test [2] it was greater than 30000 nM.

For the compound `CC1(C)Oc2cc3oc(-c4cc(O)cc(O)c4)cc3cc2CC1O` (racemic) [(+/-)-MORACIN P], the IC50 in test [1] is greater than 30 µM; in test [2], 10700 nM.

For the compound `CCOC(=O)COc1ccc(-c2cc3cc4c(cc3o2)OC(C(C)(C)O)C4)cc1` (stereo not drawn), the IC50 in test [1] was greater than 30 µM; in test [2], 54 nM.

`CC1(C)Oc2cc3oc(-c4cc(O)cc(O)c4)cc3cc2C[C@H]1O` [MORACIN P]: the IC50 in test [2] is 10.7 nM.

As for `CC(C)(O)C1Cc2cc3cc(-c4ccc(O)cc4)oc3cc2O1` (stereo not drawn), the IC50 was greater than 30 µM in test [1] and 4.2 nM in test [2]. Further, the inhibition entry in test [4] and in test [3] was “Dose-dependent effect” in each case.

For `COc1ccccc1-c1cc2cc3c(cc2o1)OC(C(C)(C)O)C3` (stereo not drawn), the 50% inhibitory concentration (IC50) in test [1] was greater than 30 µM; in test [2], 580 nM.

As for `CC1(C)Oc2cc(OC(=O)c3ccc(OCc4ccccc4)cc3)ccc2CC1O` (stereo not drawn), the values for the IC50 in test [1] and in test [2] were greater than 30 µM and 12900 nM, respectively.

Take `COc1ccc(-c2cc3cc4c(cc3o2)OC(C(C)(C)O)C4)cc1` (stereo not drawn): the IC50 in test [1] was greater than 30 µM; in test [2], 110 nM.

With `CC(C)(O)C1Cc2cc3cc(-c4cccc(O)c4)oc3cc2O1` (stereo not drawn), the figures for the IC50 in test [1] and in test [2] were greater than 30 µM and 46 nM, respectively.

For `CC1(C)Oc2cc(OC(=O)c3ccc(-c4ccc(F)cc4F)cc3)ccc2CC1O` (stereo not drawn), the values for the IC50 in test [1] and in test [2] were greater than 30 µM and 17600 nM, respectively.

For `CC1(C)Oc2cc(OC(=O)c3ccc(OCc4ccccc4)c(OCc4ccccc4)c3)ccc2CC1O` (stereo not drawn), the results for the half-maximal inhibitory concentration (IC50) in test [1] and in test [2] were greater than 30 µM and 7300 nM, respectively.

With `CC(C)(O)C1Cc2cc3cc(-c4ccncc4)oc3cc2O1` (stereo not drawn), the IC50 in test [1] is greater than 30 µM; in test [2], 1100 nM.

As for `CC(C)(O)C1Cc2cc3cc(-c4cc(F)cc(F)c4)oc3cc2O1` (stereo not drawn), the concentration for half-maximal inhibition (IC50) was greater than 30 µM in test [1] and 360 nM in test [2].

Take `CC1(C)Oc2cc(OC(=O)c3ccc(O)c(O)c3)ccc2CC1O` (stereo not drawn): the IC50 in test [1] is greater than 30 µM; in test [2], greater than 30000 nM.

Take `CC1(C)Oc2cc(OC(=O)c3cc(OCc4ccccc4)cc(OCc4ccccc4)c3)ccc2CC1O` (stereo not drawn): the IC50 was greater than 30 µM in test [1] and 2600 nM in test [2].

As to `CC1(C)Oc2cc(OC(=O)c3cccc(OCc4ccccc4)c3)ccc2CC1O` (stereo not drawn), the IC50 in test [1] is greater than 30 µM; in test [2], 5300 nM.

As for `CC(C)(O)C1Cc2ccc(OC(=O)c3ccc(Br)cc3)cc2O1` (stereo not drawn), the IC50 was greater than 30 µM in test [1] and greater than 30000 nM in test [2].

On to `Cn1cncc1-c1cc2cc3c(cc2o1)OC(C(C)(C)O)C3` (stereo not drawn), for which the values for the IC50 in test [1] and in test [2] were greater than 30 µM and greater than 30 nM, respectively.

For the compound `CC(C)(O)[C@H]1Cc2cc3cc(-c4ccc(O)cc4)oc3cc2O1`, the IC50 in test [1] is greater than 30 µM; in test [2], 1 nM. Further, the inhibition result in test [5] was “Active”. In addition, in test [3], the inhibition result was “Dose-dependent effect”.

Turning to `COc1cccc(-c2cc3cc4c(cc3o2)OC(C(C)(C)O)C4)c1` (stereo not drawn), the IC50 in test [1] was greater than 30 µM; in test [2], 7 nM.

With `CC(C)(O)C1Cc2cc3cc(-c4ccc(OCc5ccccc5)cc4)oc3cc2O1` (stereo not drawn), the IC50 is greater than 30 µM in test [1] and 490 nM in test [2].

As for `CC1(C)Oc2cc(OC(=O)c3ccc(Br)cc3)ccc2CC1O` (stereo not drawn), the IC50 in test [1] was greater than 30 µM; in test [2] it was 16800 nM.

As for `CC(C)(O)C1Cc2ccc(OC(=O)c3cc(O)cc(O)c3)cc2O1` (stereo not drawn), the IC50 in test [1] was greater than 30 µM; in test [2], greater than 30000 nM.
